B1: Osa-1-4 twister ribozyme (parent)
chain: CCGCCUAACACUGCCAAUGCCGGUCCCAAGCCCGGAUAAAAGUGGAGGGGGCGG

The variants in the series derive from B1. Kind of series: self-cleavage, relative activity (ratio to wild type); higher = more cleavage; co-transcriptional. In short, it runs like this:
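A DNA template for a 54-nucleotide Oryza sativa twister ribozyme was synthesised with 97 % wild-type base and 1 % of each other base at the 48 positions downstream of the cleavage site. It was transcribed in vitro for 2 h at 37 °C, allowing co-transcriptional self-cleavage, then reverse-transcribed with a template-switching oligonucleotide, PCR-amplified and deep-sequenced. Cleavage status was scored from reads with or without upstream sequence. Relative activity is fraction cleaved normalised to wild type.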
Take A7C G49C: the self-cleavage was found to be 0.01.

For A7C G49U, the self-cleavage is 0.02.

Turning to A7G C21G, the self-cleavage worked out at 0.03.

Turning to A7G C21U, the self-cleavage stood at 0.23.

As for A7G C21A, the self-cleavage is 0.1.

As to A7U G19U, the self-cleavage is 0.1.

As to A7U G19C, the self-cleavage turned out to be 0.03.

As for A7U G19A, the self-cleavage came to 0.06.

For the variant A7G G42U, the self-cleavage was determined as 0.05.

Regarding A7G G42C, the self-cleavage was found to be 0.08.

Turning to A7G G42A, the self-cleavage came out at 0.13.

For the variant A7C G22A, the self-cleavage came out at 0.07.

For A7C G22C, the self-cleavage was 0.02.

Consider A7C G22U, for which the self-cleavage turned out to be 0.04.

Regarding A7G C27A, the self-cleavage was 0.07.

For A7G C27U, the self-cleavage is 0.1.

A7G C27G: the self-cleavage was found to be 0.07.

For the variant A7U C33U, the self-cleavage was 0.08.

In the case of A7U C33G, the self-cleavage stood at 0.03.

Regarding A7U C33A, the self-cleavage came to 0.03.

As for A7C U37C, the self-cleavage is 0.06.

For A7C U37A, the self-cleavage is 0.02.

Consider A7C U37G, for which the self-cleavage came to 0.07.

Take A7C U24G: the self-cleavage is 0.01.

As to A7C U24A, the self-cleavage was 0.04.

With A7C U24C, the self-cleavage was 0.03.

On to A8C C27G, for which the self-cleavage is 0.03.

With A8C C27A, the self-cleavage turned out to be 0.13.

As to A8C C27U, the self-cleavage stood at 0.04.

For A7G U43C, the self-cleavage is 0.12.

Consider A7G U43A, for which the self-cleavage was found to be 0.2.

As to A7G U43G, the self-cleavage is 0.11.

With A7C G35U, the self-cleavage was found to be 0.05.

Regarding A7C G35A, the self-cleavage amounted to 0.04.

For the variant A7C G35C, the self-cleavage is 0.04.

With A8C C20A, the self-cleavage turned out to be 0.08.

A8C C20U: the self-cleavage worked out at 0.09.

In the case of A8C C20G, the self-cleavage stood at 0.03.

On to A7U C11A, for which the self-cleavage amounted to 0.08.

Turning to A7U C11U, the self-cleavage came out at 0.05.

Take A7U C11G: the self-cleavage was determined as 0.06.

A7U G44A: the self-cleavage is 0.06.

For the variant A7U G44C, the self-cleavage was found to be 0.06.

A7U G44U: the self-cleavage was found to be 0.09.

In the case of A7C G54U, the self-cleavage came to 0.06.

Consider A7C G54A, for which the self-cleavage was determined as 0.05.

Consider A7C G54C, for which the self-cleavage worked out at 0.05.

With A7C G48U, the self-cleavage was found to be 0.01.

For the variant A7C G48C, the self-cleavage was found to be 0.02.

For A7C G48A, the self-cleavage is 0.02.

Turning to A8C G19U, the self-cleavage was 0.06.

On to A8C G19C, for which the self-cleavage worked out at 0.08.

Take A8C G19A: the self-cleavage stood at 0.07.

As to A7G C15U, the self-cleavage amounted to 0.09.

On to A7G C15A, for which the self-cleavage stood at 0.12.

As for A7G C15G, the self-cleavage stood at 0.27.

For A8C C14A, the self-cleavage stood at 0.04.

Consider A8C C14G, for which the self-cleavage turned out to be 0.03.

Regarding A8C C14U, the self-cleavage was 0.05.

For A7C U43G, the self-cleavage came out at 0.06.

With A7C U43A, the self-cleavage is 0.06.

On to A7C U43C, for which the self-cleavage was found to be 0.04.

Take A8C C33A: the self-cleavage was determined as 0.06.

Regarding A8C C33U, the self-cleavage worked out at 0.06.

For the variant A8C C33G, the self-cleavage worked out at 0.03.

As to A7C G23U, the self-cleavage amounted to 0.02.

Take A7C G23C: the self-cleavage turned out to be 0.01.

As for A7C G23A, the self-cleavage turned out to be 0.05.

For A7G G30A, the self-cleavage was 0.04.

Take A7G G30C: the self-cleavage stood at 0.03.

As for A7G G30U, the self-cleavage was determined as 0.05.

Turning to A7G G48C, the self-cleavage worked out at 0.05.

On to A7G G48A, for which the self-cleavage came to 0.06.

With A7G G48U, the self-cleavage came out at 0.05.

On to A7U G51U, for which the self-cleavage was determined as 0.05.

Regarding A7U G51A, the self-cleavage stood at 0.07.

For the variant A7U G51C, the self-cleavage came out at 0.03.

For A7G C52U, the self-cleavage is 0.55.

On to A7G C52A, for which the self-cleavage turned out to be 0.29.

On to A7G C52G, for which the self-cleavage was 0.32.

In the case of A7G U12G, the self-cleavage was 0.12.

As to A7G U12C, the self-cleavage was determined as 0.1.

Turning to A7G U12A, the self-cleavage is 0.16.

Consider A8C C11A, for which the self-cleavage was 0.1.

For the variant A8C C11U, the self-cleavage came to 0.09.

Consider A8C C11G, for which the self-cleavage was found to be 0.06.

In the case of A7C G44A, the self-cleavage was found to be 0.05.

With A7C G44C, the self-cleavage is 0.05.

Take A7C G44U: the self-cleavage turned out to be 0.05.

As for A7U G53A, the self-cleavage came out at 0.08.

As for A7U G53C, the self-cleavage is 0.03.

In the case of A7U G53U, the self-cleavage worked out at 0.05.

As for A7G G45A, the self-cleavage was found to be 0.08.

For A7G G45C, the self-cleavage is 0.04.

On to A7G G45U, for which the self-cleavage is 0.05.

Regarding A7C G51U, the self-cleavage turned out to be 0.03.

On to A7C G51A, for which the self-cleavage is 0.04.

Turning to A7C G51C, the self-cleavage was 0.02.

Turning to A7G C11G, the self-cleavage was 0.1.

In the case of A7G C11A, the self-cleavage was found to be 0.13.

On to A7G C11U, for which the self-cleavage turned out to be 0.15.

For the variant A7C G47U, the self-cleavage turned out to be 0.03.

Consider A7C G47C, for which the self-cleavage amounted to 0.02.

In the case of A7C G47A, the self-cleavage was 0.04.

Take A7G G47A: the self-cleavage worked out at 0.08.

As for A7G G47C, the self-cleavage came to 0.05.

As to A7G G47U, the self-cleavage stood at 0.07.

Take A7U G13C: the self-cleavage is 0.02.

Consider A7U G13A, for which the self-cleavage was 0.04.

On to A7U G13U, for which the self-cleavage came to 0.06.

As to A7U G30A, the self-cleavage was determined as 0.06.

A7U G30C: the self-cleavage is 0.02.

As for A7U G30U, the self-cleavage was found to be 0.02.

Turning to A8C G23A, the self-cleavage turned out to be 0.08.

For the variant A8C G23U, the self-cleavage stood at 0.07.

In the case of A8C G23C, the self-cleavage came out at 0.02.

Turning to A7G U24G, the self-cleavage is 0.04.

With A7G U24C, the self-cleavage is 0.07.

Regarding A7G U24A, the self-cleavage worked out at 0.08.

As for A7G C31G, the self-cleavage came out at 0.14.

For A7G C31U, the self-cleavage was 0.09.

Take A7G C31A: the self-cleavage came out at 0.03.

On to A7C U18G, for which the self-cleavage worked out at 0.08.

Turning to A7C U18A, the self-cleavage was 0.04.

With A7C U18C, the self-cleavage was determined as 0.06.

Regarding A8C C15G, the self-cleavage was 0.05.

A8C C15U: the self-cleavage amounted to 0.04.

In the case of A8C C15A, the self-cleavage amounted to 0.21.

As to A7U G22A, the self-cleavage was determined as 0.09.

Take A7U G22U: the self-cleavage came to 0.06.

Take A7U G22C: the self-cleavage is 0.07.

Regarding A7U C20U, the self-cleavage is 0.09.

Regarding A7U C20G, the self-cleavage amounted to 0.11.

For A7U C20A, the self-cleavage came out at 0.06.

Regarding A7C G45C, the self-cleavage came to 0.01.

Regarding A7C G45U, the self-cleavage is 0.02.

Consider A7C G45A, for which the self-cleavage is 0.03.

Regarding A7G C26A, the self-cleavage stood at 0.04.

For A7G C26U, the self-cleavage was found to be 0.13.

In the case of A7G C26G, the self-cleavage stood at 0.19.

As for A7G C32G, the self-cleavage is 0.09.

For A7G C32A, the self-cleavage turned out to be 0.05.

For the variant A7G C32U, the self-cleavage amounted to 0.08.

With A7U G23C, the self-cleavage came out at 0.03.

Consider A7U G23A, for which the self-cleavage was found to be 0.06.

On to A7U G23U, for which the self-cleavage came to 0.03.

As to A7G G23U, the self-cleavage was determined as 0.04.

As for A7G G23A, the self-cleavage came to 0.14.

On to A7G G23C, for which the self-cleavage was 0.06.

As to A7G C25U, the self-cleavage was determined as 0.17.

Turning to A7G C25G, the self-cleavage is 0.06.

With A7G C25A, the self-cleavage was found to be 0.05.

Turning to A7U A8C, the self-cleavage was 0.02.

On to A7U A8G, for which the self-cleavage stood at 0.09.

In the case of A7U A8U, the self-cleavage worked out at 0.07.

On to A8C G30A, for which the self-cleavage was found to be 0.01.

On to A8C G30U, for which the self-cleavage was determined as 0.01.

With A8C G30C, the self-cleavage is 0.03.

For the variant A7C G34U, the self-cleavage was found to be 0.05.

As for A7C G34C, the self-cleavage was 0.04.

Take A7C G34A: the self-cleavage was 0.03.

Take A8C C9A: the self-cleavage amounted to 0.1.

A8C C9G: the self-cleavage was determined as 0.05.

As to A8C C9U, the self-cleavage turned out to be 0.01.

In the case of A7C G30A, the self-cleavage came out at 0.01.

Take A7C G30U: the self-cleavage was 0.01.

A7C G30C: the self-cleavage was determined as 0.01.

The values above are taken from the RNAGym collection of RNA variant scans (doi:10.1002/anie.201605470).
